Sampled rows, rich in hits. Any-hit rate of the full collection: about 1.3%.
Dynein cargo inh – dynein cargo transport inhibition | 220,000 compounds, 0.47% hits | 3617.4 mouse cells, GR-EGFP nuclear translocation imaging; test concentration mostly 20 µM; stimulated with dexamethasone, 1 µM; active compounds read low | AID 1381 | z-score, hits read low;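 active means plate z-score of nuclear minus cytoplasmic receptor signal below a set negative limit, without overly bright fluorescence or cell loss, cut at about -3.5 in these data, passing the limit was not always enough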;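 further: z-score of nuclear minus cytoplasmic ring GR-EGFP intensity difference per well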
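medium = tetracycline-free induction medium containing charcoal-stripped FBS | probe or stimulus = dexamethasone, 1.0 µM final | timing = 48 h induction, then 1 h compound, then 30 min agonist, 37 °C | detection = automated 10x imaging of fixed Hoechst-stained cells | read-out basis = nuclear versus cytoplasmic GR-EGFP signal, averaged per well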
S1P4 antagonist – antagonists of human S1P4 receptor | O95977 | S1P4-expressing cells, antagonist mode, reporter read-out | inhibition, % at 4.98 µM | 220,000 compounds, 0.26% hits | AID 1510; in the data active means inhibition above about 29%
Target sequence (O95977 whole entry, looked up): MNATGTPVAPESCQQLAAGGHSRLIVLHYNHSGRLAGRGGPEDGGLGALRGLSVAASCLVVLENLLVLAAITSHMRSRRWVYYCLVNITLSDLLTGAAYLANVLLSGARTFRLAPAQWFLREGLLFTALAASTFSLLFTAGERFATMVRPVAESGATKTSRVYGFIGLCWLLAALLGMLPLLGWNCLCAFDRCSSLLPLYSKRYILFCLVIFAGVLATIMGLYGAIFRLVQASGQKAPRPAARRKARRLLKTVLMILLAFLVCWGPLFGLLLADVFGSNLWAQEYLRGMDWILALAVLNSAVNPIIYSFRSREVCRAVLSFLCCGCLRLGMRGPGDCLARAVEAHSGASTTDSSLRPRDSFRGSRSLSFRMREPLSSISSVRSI
MDM2 E3 inh – Mdm2 E3 ligase (human) inhibition. Q00987. cell-based MDM2 ubiquitination luciferase reporter, 2 h; 0 = plate control, 100 = twice control, blank-subtracted. signal enhancement, % at 5 µM. 210,000 compounds, 0.11% hits. AID 1230;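 active means signal enhancement of 30% or more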;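 further: luminescence tracks abundance of the self-degrading MDM2-luciferase fusion protein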
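Test system: mammalian cells stably expressing self-ubiquitinating, self-degrading MDM2 E3–luciferase fusion; Amount: 2000 cells in each well; Medium: DMEM; Schedule: 4 h settle plus 2 h compound, 37 °C; Technique: SteadyLite luciferase luminescence after 15 min room-temperature reagent incubation; Benchmarks: plate control and blank wells.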
S1P3 antagonist – antagonists of human S1P3 receptor; Q99500; CHO S1P3 NFAT-BLA reporter, FRET fluorescence, antagonist mode; inhibition, % at 4.98 µM; 170,000 compounds, 0.27% hits;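 active means inhibition above the plate cutoff, the mean inhibition of test wells on that plate plus 3 SD, cut at about 28% in these data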;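 further: cells challenged with S1P at its EC80 of 0.8 µM; blue over green emission ratio from cleaved BLA substrate after 4 h stimulation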
Target sequence (Q99500 whole entry, looked up): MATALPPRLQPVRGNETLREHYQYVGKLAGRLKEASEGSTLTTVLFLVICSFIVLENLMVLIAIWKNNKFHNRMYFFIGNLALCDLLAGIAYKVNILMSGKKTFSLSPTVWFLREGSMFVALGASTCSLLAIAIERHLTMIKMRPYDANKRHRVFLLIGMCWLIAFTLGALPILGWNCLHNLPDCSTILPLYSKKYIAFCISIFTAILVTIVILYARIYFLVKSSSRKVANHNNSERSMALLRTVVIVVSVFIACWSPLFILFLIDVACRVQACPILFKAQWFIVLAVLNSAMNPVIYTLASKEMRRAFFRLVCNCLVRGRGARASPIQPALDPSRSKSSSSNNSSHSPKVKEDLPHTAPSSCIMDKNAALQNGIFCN
Hsp70 activator – switches on Hsp70 transcription; activation, % at 10 µM; HeLa Hsp70 promoter luciferase reporter, luminescence; scaled: vehicle 0, proteasome-inhibitor control 100%; 200,000 compounds, 0.04% hits; AID 1203;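 active means activation above the mean across all tested compounds plus 3 SD, cutoff set per campaign, cut at about 5.5% in these data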
S1P4 ag – activates the human S1P4 receptor | O95977 | S1P4-expressing cell line, agonist reporter assay | activation, % at 4.98 µM | 220,000 compounds, 0.35% hits; in the data active means activation above about 11%
Hsp70 act DR – activates Hsp70 transcription in dose response | HeLa hsp70.1pr-luc reporter, luciferase luminescence | shares compounds with Hsp70 activator | calls only at 99 µM | 70 compounds, 10% hits | AID 1252;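 active means over 50% activation at some tested dose; inactive means under 50% activation at every tested dose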
Dynein inh conf – dynein cargo transport inhibition, confirmation | shares compounds with Dynein cargo inh | calls only at 20 µM | 3617.4 GR-EGFP nuclear translocation imaging, dexamethasone-induced | AID 463116 | 1,000 compounds, 69% hits;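 active means inhibition of receptor movement into the nucleus at or above a set limit in both runs, with normal cell brightness and cell count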;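 further: dexamethasone at 1 µM final in well for 30 min; nuclear minus cytoplasmic GR-EGFP mean intensity difference in channel 2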
S1P4 antag cf – confirmation of human S1P4 receptor antagonists; 520 compounds, 71% hits; inhibition, % at 4.98 µM; AID 1524; S1P4-expressing cell line, antagonist mode, reporter read-out; shares compounds with S1P4 antagonist; in the data active means inhibition above about 30%
S1P1 antag – counter-screen for S1P4 antagonists: antagonists of human S1P1; inhibition, % at 4.98 µM; shares compounds with S1P4 antagonist; 520 compounds, 37% hits; cell-based S1P1 antagonist counterscreen, inhibition; in the data active means inhibition above about 40%;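 further: receptor stimulated with S1P near its EC80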
Each line names hits and unclear results; the compound was inactive in the other large screens (follow-up assays come after a bar, where shown).

O=C(OCCN1CCCCC1)c1ccccc1Cl	none
Cn1c(CCN2CCOCC2)nc2cc(NC(=O)COc3ccc(Cl)cc3)ccc21	Hsp70 activator 8.7 | Hsp70 act DR inactive
COC(=O)N/N=C/c1cn(Cc2ccc(F)cc2)c2ccccc12	none (no result: Hsp70 activator)
COc1ccc(-c2nnc(Sc3nc4ccccc4o3)c3ccccc23)cc1	Dynein cargo inh -4.2 (no result: S1P3 antagonist) | Dynein inh conf active
CC(=O)N=c1c(C#N)cc2c(=O)n3cccc(C)c3nc2n1CC(C)C	none (no result: Dynein cargo inh, S1P4 antagonist, MDM2 E3 inh, Hsp70 activator, S1P4 ag)
COC(=O)Nc1ccc(S(=O)(=O)NCc2ccccn2)cc1	Hsp70 activator 5.8 | Hsp70 act DR inactive
O=C1/C(=C/c2ccncc2)CCC/C1=C\c1ccncc1	Dynein cargo inh -7, S1P4 antagonist 83, Hsp70 activator 210 | Hsp70 act DR active | S1P4 antag cf 99 | S1P1 antag inactive
COc1ccc2cc(C(=O)NCc3ccccc3)c(=Nc3ccc(C(=O)O)cc3)oc2c1	none
O=[N+]([O-])c1ccccc1C1Nc2cccc3cccc(c23)N1	S1P4 antagonist 59, Hsp70 activator 30 (no result: S1P3 antagonist) | Hsp70 act DR inactive | S1P4 antag cf inactive | S1P1 antag inactive
O=C(CNC(=S)N(CCCN1CCOCC1)Cc1cccs1)N1CCCCCC1	none
Cc1cc(Cl)n2c(nc3ccccc32)c1C#N	Dynein cargo inh -5.2, S1P4 antagonist 44, Hsp70 activator 9.7 | Hsp70 act DR inactive | Dynein inh conf active | S1P4 antag cf 108 | S1P1 antag 69
CC(=O)c1ccc(N2CCN(C(=S)NCCCN(C)C)CC2)cc1	none
COc1ccc(NC(=O)/C(Cl)=C(/Cl)S(=O)Cc2ccccc2)cn1 (stereo not given)	Dynein cargo inh -5.4, S1P4 antagonist 91, Hsp70 activator 22 (no result: S1P3 antagonist) | Hsp70 act DR inactive | Dynein inh conf active | S1P4 antag cf 123 | S1P1 antag 68
O=C(CC12CC3CC(CC(C3)C1)C2)NC(=S)NCc1ccco1	none
CC(C)C(=O)N1CCN(c2ccc(NC(=O)c3ccc([N+](=O)[O-])o3)cc2Cl)CC1	Dynein cargo inh -4.2, S1P4 antagonist 47, Hsp70 activator 74 | Hsp70 act DR inactive | Dynein inh conf active
CCOC(=O)c1ccc(COC(=O)c2ccc3c(c2)-c2ccccc2C3=O)cc1	none (no result: S1P3 antagonist)
O=C1/C(=C/c2ccncc2)CCc2ccccc21	none (no result: Hsp70 activator)
O=C(OCn1ncc(Cl)c(Cl)c1=O)c1ccccc1Cl	Hsp70 activator 7.4 (no result: S1P3 antagonist) | Hsp70 act DR active
N#CCCN(C(=O)COC(=O)C1CCN(S(=O)(=O)c2cccs2)CC1)c1ccccc1	none (no result: MDM2 E3 inh)
CC[n+]1c(/C=C/N(C)c2ccccc2)oc2ccc(Cl)cc21	none
Cc1ccc(Cn2ccc(NC(=O)c3cc(C4CC4)on3)n2)cc1	none (no result: Hsp70 activator)
CCOC(=O)/C(=C\c1cccnc1)C(=O)c1cc(C(C)=O)c(Nc2ccccc2)s1	Dynein cargo inh -5.7, S1P4 antagonist 63, Hsp70 activator 17 (no result: S1P3 antagonist) | Hsp70 act DR inactive | Dynein inh conf active
CCC(C)C(NC(=O)c1ccccc1NC(=O)c1ccco1)C(=O)NNC(=O)c1ccncc1 (stereo not given)	none (no result: Hsp70 activator)
C=CS(=O)(=O)c1ccc(Oc2ccc(S(=O)(=O)C=C)cc2)cc1	Dynein cargo inh -4, MDM2 E3 inh 64, S1P3 antagonist 100, Hsp70 activator 48 | Hsp70 act DR inactive | Dynein inh conf active
COc1cc(OC)nc(-n2ncc(Br)c(Br)c2=O)n1	Dynein cargo inh -3.5, Hsp70 activator 30 | Hsp70 act DR active | Dynein inh conf active
CCOC(=O)CC1C(=O)NCCN1S(=O)(=O)c1ccc(Cl)c(Cl)c1 (stereo not given)	none (no result: S1P3 antagonist)
CCCC(=O)N1CCN(c2ccc(NC(=O)c3ccc([N+](=O)[O-])o3)cc2Cl)CC1	Dynein cargo inh -4.7, S1P4 antagonist 87, Hsp70 activator 35 | Hsp70 act DR inactive | Dynein inh conf active | S1P4 antag cf 99 | S1P1 antag 49
O=C(OCn1ncc(Cl)c(Cl)c1=O)c1ccc(F)cc1	Hsp70 activator 13 (no result: S1P3 antagonist) | Hsp70 act DR inactive
Cc1cc(C)c(C)c(S(=O)(=O)N[C@@H](C)C(=O)OCc2cc(=O)n3cc(Br)ccc3n2)c1C	none
N#Cc1ccc(NC(=O)c2nc(-c3ccccc3)n(-c3ccccc3)n2)cc1	Hsp70 activator 6.7 (no result: S1P3 antagonist) | Hsp70 act DR inactive
O=C(/C(=C/c1ccc(Cl)cc1)c1nc2ccccc2[nH]1)c1cccs1	Dynein cargo inh -4.5, S1P4 antagonist 44 (no result: S1P3 antagonist) | Dynein inh conf active | S1P4 antag cf 116 | S1P1 antag 74
CC(C)(C)c1csc(Sc2ccc([N+](=O)[O-])cn2)n1	none (no result: Hsp70 activator)
Cc1ccc(Nc2cc(C)nn2-c2nc(C)cc(=O)[nH]2)cc1	S1P4 antagonist 92, Hsp70 activator 90 | Hsp70 act DR inactive | S1P4 antag cf 114 | S1P1 antag 95
COc1ccccc1C1Nc2cccc3cccc(c23)N1	Dynein cargo inh -4.7, Hsp70 activator 24 (no result: S1P3 antagonist) | Hsp70 act DR inactive | Dynein inh conf inactive
CC(CC1CC(C)(C)OC1=O)C(=O)Nc1ccc([N+](=O)[O-])cc1 (stereo not given)	Hsp70 activator 5.6 | Hsp70 act DR inactive
CCOC(=O)C1C(=O)C=C(/C=C/c2ccc(N(C)C)cc2)CC1c1ccccc1 (stereo not given)	none | Dynein inh conf inactive
COCCNc1nc(-c2ccc(OC)cc2)c(-c2ccc(OC)cc2)s1	none
CCOc1cc(/C=C/c2nc3cc(C)c(C)cc3s2)ccc1OCC(=O)N1CCOCC1	none
OC1(c2ccc(Cl)c(Cl)c2)C[n+]2ccccc2N1Cc1ccccc1 (stereo not given)	none (no result: Hsp70 activator)
O=C(c1ccc(-n2cccn2)cc1)N1CCc2ccccc2C1	none (no result: Hsp70 activator)
O=c1cc(-c2c(F)c(F)c(F)c(F)c2F)oc2c(F)c(F)c(F)c(F)c12	Dynein cargo inh -8.2 (no result: S1P3 antagonist) | Dynein inh conf active
CC(C)C(=O)N(Cc1ccc(F)cc1)Cc1nc2ccccc2c(=O)[nH]1	none
O=C(O)CCS(=O)(=O)c1nc(-c2cccs2)cc(C(F)(F)F)n1	none (no result: S1P3 antagonist)
Cc1ccc(SC(=O)c2c(C)noc2-c2cc(C)on2)cc1	Dynein cargo inh -5.1 (no result: Hsp70 activator) | Dynein inh conf active
O=C(Nc1ccc(N2CCN(C(=O)c3ccccc3)CC2)cc1)c1ccc([N+](=O)[O-])o1	S1P4 antagonist 84, Hsp70 activator 32 | Hsp70 act DR inactive | S1P4 antag cf 116 | S1P1 antag 77
COCC(=O)Nc1cccc(Br)c1	Hsp70 activator 6.3 | Hsp70 act DR inactive

Source: PubChem
